The text below walks through data of ChEMBL document CHEMBL1649429, “Novel plasmid-encoded ceftazidime-hydrolyzing CTX-M-53 extended-spectrum beta-lactamase from Salmonella enterica serotypes Westhampton and Senftenberg” (Antimicrob Agents Chemother, 2009).

Substrate in data set [1]: C[C@H]1[C@H](NC(=O)/C(=N\OC(C)(C)C(=O)O)c2csc(N)n2)C(=O)N1S(=O)(=O)O
The settings on record: Escherichia coli.

Substrate in data set [2]: CC(C)(O/N=C(\C(=O)N[C@@H]1C(=O)N2C(C(=O)[O-])=C(C[n+]3ccccc3)CS[C@H]12)c1csc(N)n1)C(=O)O
Particulars: Escherichia coli.

Substrate in data set [3]: C[C@H]1[C@H](NC(=O)/C(=N\OC(C)(C)C(=O)O)c2csc(N)n2)C(=O)N1S(=O)(=O)O
The settings on record: Escherichia coli. The source holds these as a separate data set.

Substrate in data set [4]: CC(C)(O/N=C(\C(=O)N[C@@H]1C(=O)N2C(C(=O)[O-])=C(C[n+]3ccccc3)CS[C@H]12)c1csc(N)n1)C(=O)O
The settings on record: Escherichia coli. This is another data set of the same source.

Substrate in data set [5]: CC1(C)S[C@@H]2[C@H](NC(=O)Cc3ccccc3)C(=O)N2[C@H]1C(=O)O
Put plainly: (§1) Activity of Salmonella enterica serotype Westhampton beta-lactamase CTX-M-53. The settings on record: Salmonella enterica subsp. enterica serovar Westhampton. In a few lines:
(§2)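 CTX-M-53 was purified from E. coli DH5 carrying recombinant pCTX-M-53, grown in brain heart infusion with cefotaxime 2 µg/ml for 18 h at 37°C. Cells were sonicated in 20 mM MES-NaOH pH 6.0, and nucleic acids removed with spermine. The enzyme was purified by SP Sepharose ion exchange and Superose 12 gel filtration. Km and kcat were measured by computerized microacidimetry, three determinations each.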

Substrate in data set [6]: CC(C)(O/N=C(\C(=O)N[C@@H]1C(=O)N2C(C(=O)[O-])=C(C[n+]3ccccc3)CS[C@H]12)c1csc(N)n1)C(=O)O
The description is as §1. Particulars: Salmonella enterica subsp. enterica serovar Westhampton. The essentials:
as §2

Substrate in data set [7]: CC(=O)OCC1=C(C(=O)O)N2C(=O)[C@@H](NC(=O)Cc3cccs3)[C@H]2SC1
The description is as §1. Particulars: Salmonella enterica subsp. enterica serovar Westhampton. The essentials:
as §2

Substrate in data set [8]: CC1(C)S[C@@H]2[C@H](NC(=O)[C@H](C(=O)O)c3ccsc3)C(=O)N2[C@H]1C(=O)O
Described as §1. Particulars: Salmonella enterica subsp. enterica serovar Westhampton. In a few lines: as §2

Substrate in data set [9]: CO/N=C(\C(=O)N[C@@H]1C(=O)N2C(C(=O)O)=C(COC(C)=O)CS[C@H]12)c1csc(N)n1
The description is as §1. Particulars: Salmonella enterica subsp. enterica serovar Westhampton. In a few lines:
as §2

Substrate in data set [10]: CO/N=C(\C(=O)N[C@@H]1C(=O)N2C(C(=O)[O-])=C(C[n+]3cccc4c3CCC4)CS[C@H]12)c1csc(N)n1
The description is as §1. Particulars: Salmonella enterica subsp. enterica serovar Westhampton. The essentials: as §2

Substrate in data set [11]: CCN1CCN(C(=O)N[C@@H](C(=O)N[C@@H]2C(=O)N3[C@@H]2SC(C)(C)[C@@H]3C(=O)O)c2ccccc2)C(=O)C1=O
The data set is described as §1. The settings on record: Salmonella enterica subsp. enterica serovar Westhampton. The essentials: as §2

Substrate in data set [12]: CO/N=C(\C(=O)N[C@@H]1C(=O)N2C(C(=O)O)=C(COC(N)=O)CS[C@H]12)c1ccco1
The description is as §1. Particulars: Salmonella enterica subsp. enterica serovar Westhampton. In a few lines:
as §2

Substrate in data set [13]: C[C@H]1[C@H](NC(=O)/C(=N\OC(C)(C)C(=O)O)c2csc(N)n2)C(=O)N1S(=O)(=O)O
The description is as §1. The settings on record: Salmonella enterica subsp. enterica serovar Westhampton. In a few lines:
as §2

Substrate in data set [14]: CC1(C)S[C@@H]2[C@H](NC(=O)[C@H](N)c3ccc(O)cc3)C(=O)N2[C@H]1C(=O)O
Described as §1. The settings on record: Salmonella enterica subsp. enterica serovar Westhampton. The essentials:
as §2

Substrate in data set [15]: CC1(C)S[C@@H]2[C@H](NC(=O)Cc3ccccc3)C(=O)N2[C@H]1C(=O)O
Put plainly: (§3) Ratio of Kcat/Km for Salmonella enterica serotype Westhampton beta-lactamase CTX-M-53. The settings on record: Salmonella enterica subsp. enterica serovar Westhampton. The essentials:
as §2

Substrate in data set [16]: CC(C)(O/N=C(\C(=O)N[C@@H]1C(=O)N2C(C(=O)[O-])=C(C[n+]3ccccc3)CS[C@H]12)c1csc(N)n1)C(=O)O
The data set is described as §3. Particulars: Salmonella enterica subsp. enterica serovar Westhampton. In a few lines: as §2

Substrate in data set [17]: CC(=O)OCC1=C(C(=O)O)N2C(=O)[C@@H](NC(=O)Cc3cccs3)[C@H]2SC1
The description is as §3. Particulars: Salmonella enterica subsp. enterica serovar Westhampton. In a few lines:
as §2

Substrate in data set [18]: CC1(C)S[C@@H]2[C@H](NC(=O)[C@H](C(=O)O)c3ccsc3)C(=O)N2[C@H]1C(=O)O
Described as §3. Particulars: Salmonella enterica subsp. enterica serovar Westhampton. The essentials: as §2

Substrate in data set [19]: CO/N=C(\C(=O)N[C@@H]1C(=O)N2C(C(=O)O)=C(COC(C)=O)CS[C@H]12)c1csc(N)n1
Described as §3. Particulars: Salmonella enterica subsp. enterica serovar Westhampton. In a few lines:
as §2

Substrate in data set [20]: CO/N=C(\C(=O)N[C@@H]1C(=O)N2C(C(=O)[O-])=C(C[n+]3cccc4c3CCC4)CS[C@H]12)c1csc(N)n1
Described as §3. Particulars: Salmonella enterica subsp. enterica serovar Westhampton. The essentials:
as §2

Substrate in data set [21]: CCN1CCN(C(=O)N[C@@H](C(=O)N[C@@H]2C(=O)N3[C@@H]2SC(C)(C)[C@@H]3C(=O)O)c2ccccc2)C(=O)C1=O
Described as §3. The settings on record: Salmonella enterica subsp. enterica serovar Westhampton. In a few lines: as §2

Substrate in data set [22]: CO/N=C(\C(=O)N[C@@H]1C(=O)N2C(C(=O)O)=C(COC(N)=O)CS[C@H]12)c1ccco1
Described as §3. Particulars: Salmonella enterica subsp. enterica serovar Westhampton. In a few lines: as §2

Substrate in data set [23]: C[C@H]1[C@H](NC(=O)/C(=N\OC(C)(C)C(=O)O)c2csc(N)n2)C(=O)N1S(=O)(=O)O
The description is as §3. The settings on record: Salmonella enterica subsp. enterica serovar Westhampton. The essentials:
as §2

Substrate in data set [24]: CC1(C)S[C@@H]2[C@H](NC(=O)[C@H](N)c3ccc(O)cc3)C(=O)N2[C@H]1C(=O)O
The description is as §3. Particulars: Salmonella enterica subsp. enterica serovar Westhampton. In a few lines:
as §2

Where a chain is given by its changes, count along the chain named.

B1: Beta-lactamase CTX-M-16 (Escherichia coli), Q939N4 (protein)
chain: MVTKRVQRMMFAAAACIPLLLGSAPLYAQTSAVQQKLAALEKSSGGRLGVALIDTADNTQVLYRGDERFPMCSTSKVMAAAAVLKQSETQKQLLNQPVEIKPADLVNYNPIAEKHVNGTMTLAELSAAALQYSDNTAMNKLIAQLGGPGGVTAFARAIGDETFRLDRTEPTLNTAIPGDPRDTTTPRAMAQTLRQLTLGHALGETQRAQLVTWLKGNTTGAASIRAGLPTSWTAGDKTGSGGYGTTNDIAVIWPQGRAPLVLVTYFTQPQQNAESRRDVLASAARIIAEGL
In the case of B1, the Km in data set [1] stood at 17 µM. The kcat/Km in data set [2] stood at 0.04 s⁻¹.

B2: Beta-lactamase CTX-M-27 (Escherichia coli), Q840M4 (protein)
chain: B1 chain with A234V
Regarding B2, the Km in data set [3] worked out at 17 µM. Besides, the kcat/Km in [4] came to 0.01 s⁻¹.

B3: Extended-spectrum beta-lactamase CTX-M-53 (Salmonella enterica subsp. enterica serovar Westhampton), Q2XPY6 (protein)
chain: MVKKSLRQFTLMATATVTLLLGSVPLYAQTVDVQQKLAELEQQSGGRLGVALINTADNSQILYRADERFAMCSTSKVMAVAAVLKKSESEPNLLNQRVEIKKSDLVNYNPIAEKHVNGTMSLAELSAAALQYSDNVAMNKLIAHVGGPASVTAFARQLGDETFRLDRTEPTLNTAIPGDPRDTTSPRAMAQTLRNLTLGKALGDSQRAQLVTWMKGNTTGAASIQAGLPASWVVGDKTGSGGYGTTNDIAVIWPKDRAPLILVIYFTQPQPKAESRRDVLASAAKIVTDGL
In the case of B3, the Michaelis-Menten constant (Km) in [5] turned out to be 10 µM; in data set [6] it was 174 µM; in data set [7] it was 122 µM; in data set [8], 18 µM; in data set [9] it was 180 µM; in data set [10] it was 125 µM. The Michaelis-Menten constant (Km) in data set [11] amounted to 12 µM; in data set [12], 80 µM; in data set [13], 14 µM; in data set [14] it was 40 µM. Besides, the turnover number (kcat) came out at 135 s⁻¹ in data set [5]; 14 s⁻¹ in [6]; 2000 s⁻¹ in [7]; 10 s⁻¹ in [8]; 585 s⁻¹ in [9]; 710 s⁻¹ in data set [10]. Also, the kcat in data set [11] was found to be 90 s⁻¹; in data set [12], 292 s⁻¹; in data set [13] it was 4 s⁻¹; in data set [14], 85 s⁻¹. Besides, the kcat/Km in [15] is 13.5 s⁻¹ µM⁻¹; in [16], 0.1 s⁻¹ µM⁻¹; in data set [17], 16.4 s⁻¹ µM⁻¹; in data set [18], 0.5 s⁻¹ µM⁻¹; in data set [19] it was 3.2 s⁻¹ µM⁻¹; in data set [20], 5.7 s⁻¹ µM⁻¹. The kcat/Km was determined as 7.5 s⁻¹ µM⁻¹ in [21], 3.6 s⁻¹ µM⁻¹ in data set [22], 0.3 s⁻¹ µM⁻¹ in [23] and 2.1 s⁻¹ µM⁻¹ in [24].

Broadly, the Km is the substrate concentration at which the rate is half of its maximum. Usually kcat stands for the maximal rate divided by the concentration of active sites.
